In ChEMBL document CHEMBL4052634, “Covalent inhibitors of LgtC: A blueprint for the discovery of non-substrate-like inhibitors for bacterial glycosyltransferases” (Bioorg Med Chem, 2017):
pIC50, pKi: −log10 of the molar value. Calls of active or inactive are those of the source. The rule behind the calls is not given here.

Key:
[1] = test system: Neisseria meningitidis; test: Inhibition of Neisseria meningitidis alpha-1,4-galactosyltransferase at 0.1 to 100 uM using lactose as substrate preincubated with compoundfollowed by substrate/UDP-Gal addition measured after 20 min by malachite green dye-based assay
Summary of the method: (§1)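 Enzyme (DTT-activated) with MnCl2 5 mM, CIP 10 U/mL, lysozyme 1 mg/mL, 0.01% Triton, 13 mM HEPES pH 7.0 and inhibitor in DMSO (10% final) pre-incubated 10 min at 30 °C before UDP-Gal (28 µM) plus lactose (2 mM) added; 20 min at 30 °C; UDP read by malachite green at 620 nm versus UDP standard curve, background-corrected; triplicate.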

[2] = test system: Neisseria meningitidis; test: Inhibition of Neisseria meningitidis alpha-1,4-galactosyltransferase assessed as consumption of donor UDP-Gal by measuring turnover rate at 0.1 to 100 uM using lactose as substrate in presence of UDP-Gal measured after 20 min by malachite green dye-based assay relative to total amount of UDP-Gal used
Summary of the method: (§2)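 No pre-incubation: DTT-activated LgtC with MnCl2 5 mM, CIP 10 U/mL, egg-white lysozyme 1 mg/mL, 0.01% Triton, 13 mM HEPES pH 7.0, lactose 2 mM, inhibitor in DMSO (10% final); started with UDP-Gal 28 µM, 20 min at 30 °C, 20-50% donor turnover. Malachite green read at 620 nm against a UDP calibration curve, background without acceptor subtracted, % of assay window; triplicate minimum; IC50 from sigmoidal fit.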

[3] = test system: Neisseria meningitidis; test: (§3) Inhibition of Neisseria meningitidis alpha-1,4-galactosyltransferase assessed as consumption of donor UDP-Gal by measuring turnover rate at 0.1 to 100 uM using lactose as substrate preincubated for 10 mins with UDP-Gal followed by lactose addition measured after 20 mins by malachite green dye-based assay relative to total amount of UDP-Gal used
Summary of the method: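 LgtC pre-incubated 10 min at 30 °C with inhibitor (DMSO, 10% final) and UDP-Gal 28 µM in 13 mM HEPES pH 7.0 with MnCl2 5 mM, CIP 10 U/mL, lysozyme 1 mg/mL, 0.01% Triton; lactose 2 mM then added, 20 min at 30 °C; malachite green absorbance at 620 nm converted via UDP calibration; triplicate.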

[4] = test system: Neisseria meningitidis; test: as §3, with “mins” for “mins with UDP-Gal”, “by substrate and UDP-Gal” for “by lactose”, “total” for “total amount of”; summary of the method: as §1
[5] = test system: Neisseria meningitidis; test: as §3, with “preincubated with lactose” for “preincubated”, “mins” for “mins with UDP-Gal”, “by UDP-Gal” for “by lactose”, “total” for “total amount of”
Summary of the method: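 Pre-incubation 10 min at 30 °C of activated LgtC, inhibitor (10% DMSO final) and lactose 2 mM in 13 mM HEPES pH 7.0 with MnCl2 5 mM, CIP 10 U/mL, lysozyme 1 mg/mL, 0.01% Triton; reaction started with UDP-Gal 28 µM, 20 min at 30 °C; malachite green readout at 620 nm against UDP standards; triplicate.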

[6] = test system: Neisseria meningitidis; test: (§4) Inhibition of Neisseria meningitidis alpha-1,4-galactosyltransferase assessed as consumption of donor UDP-Gal by measuring turnover rate at 0.1 to 100 uM using lactose as substrate preincubated for 20 mins followed by lactose and UDP-Gal addition measured after 20 mins by malachite green dye-based assay relative to total UDP-Gal used
[7] = Inhibition of Neisseria meningitidis alpha-1,4-galactosyltransferase assessed as enzyme activity using lactose as substrate in presence of UDP-Gal measured after 20 min by malachite green dye-based assay; summary of the method: as §2
[8] = Inhibition of Neisseria meningitidis alpha-1,4-galactosyltransferase assessed as enzyme activity using lactose as substrate preincubated for 5 mins followed by lactose and UDP-Gal addition measured after 20 mins by malachite green dye-based assay
[9] = Inhibition of Neisseria meningitidis alpha-1,4-galactosyltransferase assessed as enzyme activity using lactose as substrate preincubated for 10 mins followed by lactose and UDP-Gal addition measured after 20 mins by malachite green dye-based assay; summary of the method: as §1
[10] = Inhibition of Neisseria meningitidis alpha-1,4-galactosyltransferase assessed as enzyme activity using lactose as substrate preincubated for 20 mins followed by lactose and UDP-Gal addition measured after 20 mins by malachite green dye-based assay
[11] = Inhibition of Neisseria meningitidis alpha-1,4-galactosyltransferase assessed as enzyme activity using lactose as substrate preincubated for 30 mins followed by lactose and UDP-Gal addition measured after 20 mins by malachite green dye-based assay
[12] = Inhibition of Neisseria meningitidis alpha-1,4-galactosyltransferase assessed as enzyme activity using lactose as substrate preincubated for 60 mins followed by lactose and UDP-Gal addition measured after 20 mins by malachite green dye-based assay
[13] = Inhibition of Neisseria meningitidis alpha-1,4-galactosyltransferase assessed as enzyme activity using lactose as substrate preincubated for 180 mins followed by lactose and UDP-Gal addition measured after 20 mins by malachite green dye-based assay
[14] = species on record: Bos taurus; test: Inhibition of bovine beta-1,4-galactosyltransferase at 0.1 to 50 uM using UDP as substrate after 20 mins by malachite green dye-based assay
[15] = (§5) Inhibition of Neisseria meningitidis alpha-1,4-galactosyltransferase assessed as enzyme activity using lactose as substrate preincubated for 0 to 30 mins measured after 20 mins in presence of UDP-Gal
[16] = test system: Neisseria meningitidis; test: as §5
[17] = test system: Neisseria meningitidis; test: Inhibition of Neisseria meningitidis alpha-1,4-galactosyltransferase assessed as rate constant for enzyme activity at 0.5 uM using lactose as substrate preincubated with substrate measured after 20 mins in presence of UDP-Gal
Summary of the method: (§6)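 Activity measured at a series of inhibitor concentrations (0.5-200 µM range overall) after pre-incubation with LgtC for 0, 5, 10, 20 and 30 min, using the pre-incubation protocols (lactose 2 mM, UDP-Gal 28 µM, 20 min at 30 °C, malachite green); % of DMSO control plotted semi-logarithmically versus pre-incubation time to give kobs; kobs versus concentration gave Ki and kinact; triplicate.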

[18] = test system: Neisseria meningitidis; test: Inhibition of Neisseria meningitidis alpha-1,4-galactosyltransferase assessed as rate constant for enzyme activity at 4 uM using lactose as substrate preincubated with substrate measured after 20 mins in presence of UDP-Gal; summary of the method: as §6
[19] = test system: Neisseria meningitidis; test: Inhibition of Neisseria meningitidis alpha-1,4-galactosyltransferase assessed as rate constant for enzyme activity at 10 uM using lactose as substrate preincubated with substrate measured after 20 mins in presence of UDP-Gal; summary of the method: as §6
[20] = test system: Neisseria meningitidis; test: Inhibition of Neisseria meningitidis alpha-1,4-galactosyltransferase assessed as rate constant for enzyme activity at 25 uM using lactose as substrate preincubated with substrate measured after 20 mins in presence of UDP-Gal; summary of the method: as §6
[21] = test system: Neisseria meningitidis; test: Inhibition of Neisseria meningitidis alpha-1,4-galactosyltransferase assessed as rate constant for enzyme activity at 50 uM using lactose as substrate preincubated with substrate measured after 20 mins in presence of UDP-Gal; summary of the method: as §6
[22] = test system: Neisseria meningitidis; test: Inhibition of Neisseria meningitidis alpha-1,4-galactosyltransferase assessed as rate constant for enzyme activity at 100 uM using lactose as substrate preincubated with substrate measured after 20 mins in presence of UDP-Gal; summary of the method: as §6
[23] = test system: Neisseria meningitidis; test: as §4, with “to 50” for “to 100”, “for 60” for “for 20”
[24] = test system: Neisseria meningitidis; test: as §4, with “to 50” for “to 100”, “for 180” for “for 20”

inhibition [1] | inhibition [2] | inhibition [3] | inhibition [4] | inhibition [5] | pIC50 [7] | pIC50 [8] | pIC50 [9] | pIC50 [10] | pIC50 [11] | pIC50 [12] | pIC50 [13] | inhibition [14] | pKi [15] | Kinact [16] | K [17] | K [18] | K [19] | K [20] | K [21] | SMILES | further results
inactive | 29% | 29% | 25 to 41% | 23% | < 4.00 | < 4.30 | < 4.30 | 4.42 | 4.75 | 5.05 | 5.22 | inactive | 4.33 | 0.104 min⁻¹ | 0.002 min⁻¹ | 0.007 min⁻¹ | 0.011 min⁻¹ | 0.033 min⁻¹ | 0.068 min⁻¹ | O=C1/C(=C\c2cccc(OCc3ccccc3)c2)C(C(F)(F)F)=NN1c1ccccc1 | inhibition [6]: 27%; K [22]: 0.072 min⁻¹
inactive | 30% | 30% | 25% | 23% | < 4.30 | 4.62 | 4.80 | 5.19 | 5.51 | 5.51 | 5.26 | inactive | 5.36 | 0.0535 min⁻¹ | 0.006 min⁻¹ | 0.023 min⁻¹ | 0.039 min⁻¹ | 0.047 min⁻¹ | 0.048 min⁻¹ | COc1ccc(/C=C2\C(=O)N(c3ccccc3)N=C2C(F)(F)F)cc1Br | inhibition [23]: 39%; inhibition [24]: 26%
